# ChEMBL document CHEMBL3808372, “Identification of quinones as novel PIM1 kinase inhibitors” (Bioorg Med Chem Lett, 2016)
# What was measured:
# Set-up in all cases: scale not given: the % may be the effect or the level left
# [1] = target: Insulin receptor (Homo sapiens) (UniProt P06213); assay: Inhibition of human INSR (997 to 1318 amino acid residues) assessed as enzyme activity at 10 uM by KINOMEScan assay
# Outline: (§1)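 Competition binding screen on a 100-kinase KINOMEscan panel, compound tested at a single 10 μM concentration. Primary binding read-out expressed as % Ctrl = (test compound signal − positive control signal)/(negative control signal − positive control signal) × 100, with lower values meaning stronger binding.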
# [2] = target: MAP kinase-interacting serine/threonine-protein kinase 2 (Homo sapiens) (UniProt Q9HBH9); assay: Inhibition of human MKNK2 (63 to 388 amino acid residues) assessed as enzyme activity at 10 uM by KINOMEScan assay; outline: as §1
# [3] = target: Serine/threonine-protein kinase PAK 1 (Homo sapiens) (UniProt Q13153); assay: Inhibition of human PAK1 (149 to 545 amino acid residues) expressed in bacterial system assessed as enzyme activity at 10 uM by KINOMEScan assay; outline: as §1
# [4] = target: 3-phosphoinositide-dependent protein kinase 1 (Homo sapiens) (UniProt O15530); assay: Inhibition of full length human PDPK1 expressed in bacterial system assessed as enzyme activity at 10 uM by KINOMEScan assay; outline: as §1
# 3-phosphoinositide-dependent protein kinase 1 (Homo sapiens), sequence (O15530 whole entry): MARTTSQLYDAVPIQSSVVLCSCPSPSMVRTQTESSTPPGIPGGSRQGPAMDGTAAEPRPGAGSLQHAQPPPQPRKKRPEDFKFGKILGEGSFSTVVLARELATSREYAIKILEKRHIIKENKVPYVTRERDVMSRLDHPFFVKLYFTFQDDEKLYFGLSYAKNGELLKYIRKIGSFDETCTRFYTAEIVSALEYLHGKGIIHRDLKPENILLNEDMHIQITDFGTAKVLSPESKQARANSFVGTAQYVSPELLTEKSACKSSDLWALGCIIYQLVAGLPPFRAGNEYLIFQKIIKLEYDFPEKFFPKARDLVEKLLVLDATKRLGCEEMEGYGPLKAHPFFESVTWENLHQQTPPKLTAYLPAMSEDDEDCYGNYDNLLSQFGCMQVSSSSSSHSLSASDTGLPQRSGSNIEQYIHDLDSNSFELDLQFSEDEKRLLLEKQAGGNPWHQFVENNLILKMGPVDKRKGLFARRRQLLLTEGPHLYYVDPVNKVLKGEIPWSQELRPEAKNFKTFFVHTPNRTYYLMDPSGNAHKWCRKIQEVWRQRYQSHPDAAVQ
# MAP kinase-interacting serine/threonine-protein kinase 2 (Homo sapiens), sequence (Q9HBH9 whole entry, looked up, the tested form may be a part): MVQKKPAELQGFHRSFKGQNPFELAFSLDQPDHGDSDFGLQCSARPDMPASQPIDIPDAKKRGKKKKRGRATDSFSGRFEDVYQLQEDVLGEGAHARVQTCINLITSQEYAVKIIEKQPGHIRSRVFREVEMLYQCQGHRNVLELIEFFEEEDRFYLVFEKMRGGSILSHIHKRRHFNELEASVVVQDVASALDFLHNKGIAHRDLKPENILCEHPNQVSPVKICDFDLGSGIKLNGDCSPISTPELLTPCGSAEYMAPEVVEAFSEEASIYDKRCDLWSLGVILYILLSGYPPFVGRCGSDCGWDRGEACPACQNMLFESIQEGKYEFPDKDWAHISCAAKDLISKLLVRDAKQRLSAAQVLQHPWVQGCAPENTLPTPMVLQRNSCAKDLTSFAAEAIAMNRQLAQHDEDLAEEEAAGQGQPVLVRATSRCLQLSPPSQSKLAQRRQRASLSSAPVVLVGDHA
# Insulin receptor (Homo sapiens), sequence (P06213 28-758 limits assumed): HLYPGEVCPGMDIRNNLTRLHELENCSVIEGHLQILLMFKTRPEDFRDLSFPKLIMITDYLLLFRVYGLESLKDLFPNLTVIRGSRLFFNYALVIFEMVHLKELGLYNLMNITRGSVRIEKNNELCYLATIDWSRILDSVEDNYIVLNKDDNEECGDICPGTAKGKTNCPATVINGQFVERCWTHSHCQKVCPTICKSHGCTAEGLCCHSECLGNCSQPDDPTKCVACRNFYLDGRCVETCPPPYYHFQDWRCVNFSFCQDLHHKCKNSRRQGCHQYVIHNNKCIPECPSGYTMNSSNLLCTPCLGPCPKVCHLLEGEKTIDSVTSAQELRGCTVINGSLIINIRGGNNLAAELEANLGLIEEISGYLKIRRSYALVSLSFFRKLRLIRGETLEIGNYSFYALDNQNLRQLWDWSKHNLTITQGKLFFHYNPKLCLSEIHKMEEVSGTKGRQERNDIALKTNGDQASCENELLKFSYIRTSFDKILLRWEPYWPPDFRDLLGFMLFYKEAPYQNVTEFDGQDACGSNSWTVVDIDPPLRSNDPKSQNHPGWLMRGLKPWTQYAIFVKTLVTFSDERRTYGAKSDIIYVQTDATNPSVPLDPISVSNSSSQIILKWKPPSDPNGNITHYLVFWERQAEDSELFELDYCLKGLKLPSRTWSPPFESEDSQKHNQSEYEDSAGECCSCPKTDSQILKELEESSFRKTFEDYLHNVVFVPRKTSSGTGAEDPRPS
# Insulin receptor (Homo sapiens), sequence (P06213 763-1382 limits assumed): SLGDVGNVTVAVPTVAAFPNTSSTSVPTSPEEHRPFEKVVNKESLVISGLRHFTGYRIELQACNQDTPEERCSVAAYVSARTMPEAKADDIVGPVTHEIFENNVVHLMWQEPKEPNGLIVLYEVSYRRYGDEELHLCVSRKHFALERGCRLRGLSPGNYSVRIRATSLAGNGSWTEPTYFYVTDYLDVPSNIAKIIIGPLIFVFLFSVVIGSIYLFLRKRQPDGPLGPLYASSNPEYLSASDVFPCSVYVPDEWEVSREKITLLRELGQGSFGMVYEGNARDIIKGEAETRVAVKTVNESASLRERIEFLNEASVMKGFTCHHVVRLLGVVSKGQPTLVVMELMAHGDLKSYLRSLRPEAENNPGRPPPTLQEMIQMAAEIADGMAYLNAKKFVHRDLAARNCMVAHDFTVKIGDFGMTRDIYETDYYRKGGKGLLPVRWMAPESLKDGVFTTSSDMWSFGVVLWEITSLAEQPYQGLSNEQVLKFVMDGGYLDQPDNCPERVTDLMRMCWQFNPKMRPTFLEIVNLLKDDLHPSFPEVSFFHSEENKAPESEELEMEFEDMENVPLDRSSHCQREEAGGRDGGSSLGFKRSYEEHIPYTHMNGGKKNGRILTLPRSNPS
# Serine/threonine-protein kinase PAK 1 (Homo sapiens), sequence (Q13153 whole entry, the tested form may be a part): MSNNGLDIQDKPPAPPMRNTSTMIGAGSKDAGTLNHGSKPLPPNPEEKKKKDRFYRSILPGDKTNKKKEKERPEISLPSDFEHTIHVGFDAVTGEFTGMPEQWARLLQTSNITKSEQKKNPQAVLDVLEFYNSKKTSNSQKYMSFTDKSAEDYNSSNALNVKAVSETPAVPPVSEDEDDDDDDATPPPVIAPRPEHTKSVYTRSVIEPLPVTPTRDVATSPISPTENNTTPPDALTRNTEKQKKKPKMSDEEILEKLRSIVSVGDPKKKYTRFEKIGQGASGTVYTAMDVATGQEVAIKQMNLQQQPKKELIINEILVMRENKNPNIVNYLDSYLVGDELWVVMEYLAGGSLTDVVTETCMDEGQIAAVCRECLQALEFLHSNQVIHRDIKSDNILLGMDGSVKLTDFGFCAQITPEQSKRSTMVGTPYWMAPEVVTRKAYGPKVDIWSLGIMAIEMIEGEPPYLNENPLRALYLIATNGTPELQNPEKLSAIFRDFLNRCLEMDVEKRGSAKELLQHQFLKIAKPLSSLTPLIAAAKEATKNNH
smiles,measurement,setting,value
O=C1C2=C(C(=O)c3c(O)ccc(O)c31)[C@@H](O)[C@@H](O)[C@@H](O)C2,Activity,[1],97%
same,Activity,[2],98%
same,Activity,[3],93%
same,Activity,[4],87%
